What is called EC50 is the concentration that produces a half-maximal response. Lower therefore signals a more potent agent. The Emax is the size of the effect at its maximum, as opposed to the concentration needed. The term IC50 denotes the concentration at which inhibition is half-maximal.

Experimental findings from ChEMBL document CHEMBL3860039, “Structure-Activity Relationship and Signaling of New Chimeric CXCR4 Agonists” (J Med Chem, 2016) are described below.

Holding throughout (assay type): cell-based
Assay [1] concerns the target T1, C-X-C chemokine receptor type 4 (Homo sapiens, UniProt P61073). The assay can be described thus: Agonist activity at HA-tagged human CXCR4 receptor expressed in HEK293 cells co-transfected with Galphai1-91-RlucII, Gbeta1, and GFP10-G-gamma1 incubated for 7 mins by Galpha1 protein activation-based BRET assay. In a few lines:
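HEK293 cells (3 × 10^6 per 100 mm dish) co-transfected via polyethylenimine with HA-hCXCR4 plus Gαi1-91-RlucII, Gβ1, GFP10-Gγ1; replated at 24 h, 100 000 cells/well. At 48 h, washed in HBSS/0.1% BSA, exposed to ligand 10−12 to 10−5 M for 7 min, then coelenterazine-400A 5 μM final; BRET2 515/400 nm ratio. EC50 (Gαi dissociation) and Emax from three experiments in triplicate.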
In general terms: BRET reads energy transfer from a luciferase to a nearby fluorophore.

Assay [2] addresses T1, C-X-C chemokine receptor type 4. The assay can be described thus: Agonist activity at CXCR4 in human REH cells assessed as optimal concentration causing maximum induction of chemotaxis incubated for 3 hrs by transwell migration assay. The procedure, abridged:
(§1)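 REH acute lymphoblastic B-cell leukaemia cells washed in RPMI; 100 000 cells in RPMI + 0.2% BSA seeded on top of 5 μm pore polycarbonate transwell, peptide dilutions in same medium in bottom chamber; 3 h, 37 °C, 5% CO2. Migrated cells in lower chamber counted by automated counter, expressed as % of seeded cells; peak = concentration giving maximal migration. Three experiments in triplicate.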

Assay [3] has the same target. The assay can be described thus: Displacement of [125I]-CXCL12 from HA-tagged human recombinant CXCR4 expressed in HEK293 cells incubated for 1 hr by gamma-radiation counting analysis. (In general: In a radioligand displacement assay an active substance lowers the binding of a labelled ligand.)
Assay [4] shares this target. The assay can be described thus: Agonist activity at CXCR4 in human REH cells assessed as induction of chemotaxis incubated for 3 hrs by transwell migration assay. In a few lines: as §1

The structures appear in SMILES notation.

T1 sequence (P61073 whole entry): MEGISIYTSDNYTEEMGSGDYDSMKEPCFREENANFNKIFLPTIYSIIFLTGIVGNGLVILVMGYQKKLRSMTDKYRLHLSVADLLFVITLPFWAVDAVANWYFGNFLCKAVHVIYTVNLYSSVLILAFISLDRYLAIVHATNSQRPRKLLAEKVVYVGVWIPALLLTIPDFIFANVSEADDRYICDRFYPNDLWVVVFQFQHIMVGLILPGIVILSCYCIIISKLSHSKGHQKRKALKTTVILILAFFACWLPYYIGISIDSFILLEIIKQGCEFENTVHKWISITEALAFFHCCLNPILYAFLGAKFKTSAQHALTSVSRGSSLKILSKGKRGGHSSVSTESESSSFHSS

In assay [1], `CC(C)C[C@H](NC(=O)[C@H](CO)NC(=O)[C@@H](NC(=O)[C@@H]1CCCN1C(=O)[C@@H](N)CCCCN)C(C)C)C(=O)N[C@@H](CO)C(=O)N[C@@H](Cc1ccc(N)cc1)C(=O)N[C@@H](CCCNC(=N)N)C(=O)N[C@@H](CO)C(=O)N[C@@H](C)C(=O)NCCCC[C@H](NC(=O)[C@@H]1CSSC[C@H](NC(=O)[C@H](Cc2ccc3ccccc3c2)NC(=O)[C@H](CCCNC(=N)N)NC(=O)[C@@H](N)CCCNC(=N)N)C(=O)N[C@@H](Cc2ccc(O)cc2)C(=O)N[C@@H](CCCNC(=N)N)C(=O)N[C@@H](CCCCN)C(=O)N[C@H](CCCCN)C(=O)N2CCC[C@H]2C(=O)N[C@@H](Cc2ccc(O)cc2)C(=O)N[C@@H](CCCNC(=N)N)C(=O)N[C@@H](CCCNC(=N)N)C(=O)N1)C(=O)O` yielded an EC50 of 83 nM and an Emax of 33%. Also, in assay [2], the Activity came to 10 nM. In addition, in assay [3], the half-inhibitory concentration (IC50) stood at 94 nM. In assay [4], the %max turned out to be 27%.
For the compound `CC(C)C[C@H](NC(=O)[C@H](CO)NC(=O)[C@H](Cc1cc2cccc3ccc4cccc1c4c32)NC(=O)[C@@H]1CCCN1C(=O)[C@@H](N)CCCCN)C(=O)N[C@@H](CO)C(=O)N[C@@H](Cc1ccc(O)cc1)C(=O)N[C@@H](CCCNC(=N)N)C(=O)N[C@@H](CO)C(=O)N[C@@H](C)C(=O)NCCCC[C@H](NC(=O)[C@@H]1CSSC[C@H](NC(=O)[C@H](Cc2ccc3ccccc3c2)NC(=O)[C@H](CCCNC(=N)N)NC(=O)[C@@H](N)CCCNC(=N)N)C(=O)N[C@@H](Cc2ccc(O)cc2)C(=O)N[C@@H](CCCNC(=N)N)C(=O)N[C@@H](CCCCN)C(=O)N[C@H](CCCCN)C(=O)N2CCC[C@H]2C(=O)N[C@@H](Cc2ccc(O)cc2)C(=O)N[C@@H](CCCNC(=N)N)C(=O)N[C@@H](CCCNC(=N)N)C(=O)N1)C(=O)O`, in assay [1], the EC50 stood at 74 nM and the Emax was found to be 47%. For the same compound, in assay [2], the Activity is 100 nM. Also, in assay [3], the IC50 was 90 nM. For the same compound, in assay [4], the %max was 45%.
The matching figures for `CC(C)C[C@H](NC(=O)[C@H](CO)NC(=O)[C@@H](NC(=O)[C@@H]1CCCN1C(=O)[C@@H](N)CCCCN)C(C)C)C(=O)N[C@@H](CO)C(=O)N[C@@H](Cc1ccc(O)cc1)C(=O)N[C@@H](C)C(=O)N[C@@H](CO)C(=O)N[C@@H](C)C(=O)NCCCC[C@H](NC(=O)[C@@H]1CSSC[C@H](NC(=O)[C@H](Cc2ccc3ccccc3c2)NC(=O)[C@H](CCCNC(=N)N)NC(=O)[C@@H](N)CCCNC(=N)N)C(=O)N[C@@H](Cc2ccc(O)cc2)C(=O)N[C@@H](CCCNC(=N)N)C(=O)N[C@@H](CCCCN)C(=O)N[C@H](CCCCN)C(=O)N2CCC[C@H]2C(=O)N[C@@H](Cc2ccc(O)cc2)C(=O)N[C@@H](CCCNC(=N)N)C(=O)N[C@@H](CCCNC(=N)N)C(=O)N1)C(=O)O`: 40 nM, 25%, 10000 nM, 300 nM and 16%.
In assay [1], `CC(C)C[C@H](NC(=O)[C@H](C)NC(=O)[C@@H](NC(=O)[C@@H]1CCCN1C(=O)[C@@H](N)CCCCN)C(C)C)C(=O)N[C@@H](CO)C(=O)N[C@@H](Cc1ccc(O)cc1)C(=O)N[C@@H](CCCNC(=N)N)C(=O)N[C@@H](CO)C(=O)N[C@@H](C)C(=O)NCCCC[C@H](NC(=O)[C@@H]1CSSC[C@H](NC(=O)[C@H](Cc2ccc3ccccc3c2)NC(=O)[C@H](CCCNC(=N)N)NC(=O)[C@@H](N)CCCNC(=N)N)C(=O)N[C@@H](Cc2ccc(O)cc2)C(=O)N[C@@H](CCCNC(=N)N)C(=O)N[C@@H](CCCCN)C(=O)N[C@H](CCCCN)C(=O)N2CCC[C@H]2C(=O)N[C@@H](Cc2ccc(O)cc2)C(=O)N[C@@H](CCCNC(=N)N)C(=O)N[C@@H](CCCNC(=N)N)C(=O)N1)C(=O)O` returned an EC50 of 56 nM and an Emax of 81%. The Activity in assay [2] worked out at 10 nM. The IC50 in assay [3] amounted to 25 nM. Further, in assay [4], the %max amounted to 50%.
The matching figures for `CC(C)C[C@H](NC(=O)[C@H](CO)NC(=O)[C@@H](NC(=O)[C@@H]1CCCN1C(=O)[C@@H](N)CCCCN)C(C)(C)C)C(=O)N[C@@H](CO)C(=O)N[C@@H](Cc1ccc(O)cc1)C(=O)N[C@@H](CCCNC(=N)N)C(=O)N[C@@H](CO)C(=O)N[C@@H](C)C(=O)NCCCC[C@H](NC(=O)[C@@H]1CSSC[C@H](NC(=O)[C@H](Cc2ccc3ccccc3c2)NC(=O)[C@H](CCCNC(=N)N)NC(=O)[C@@H](N)CCCNC(=N)N)C(=O)N[C@@H](Cc2ccc(O)cc2)C(=O)N[C@@H](CCCNC(=N)N)C(=O)N[C@@H](CCCCN)C(=O)N[C@H](CCCCN)C(=O)N2CCC[C@H]2C(=O)N[C@@H](Cc2ccc(O)cc2)C(=O)N[C@@H](CCCNC(=N)N)C(=O)N[C@@H](CCCNC(=N)N)C(=O)N1)C(=O)O`: 15 nM, 36%, 100 nM, 84 nM and 21%.
The matching figures for `CC(C)C[C@H](NC(=O)[C@H](CO)NC(=O)[C@@H](NC(=O)[C@@H]1CCCN1C(=O)[C@@H](N)CCCCN)C(C)C)C(=O)N[C@@H](CO)C(=O)N[C@@H](Cc1ccc(C(=O)c2ccccc2)cc1)C(=O)N[C@@H](CCCNC(=N)N)C(=O)N[C@@H](CO)C(=O)N[C@@H](C)C(=O)NCCCC[C@H](NC(=O)[C@@H]1CSSC[C@H](NC(=O)[C@H](Cc2ccc3ccccc3c2)NC(=O)[C@H](CCCNC(=N)N)NC(=O)[C@@H](N)CCCNC(=N)N)C(=O)N[C@@H](Cc2ccc(O)cc2)C(=O)N[C@@H](CCCNC(=N)N)C(=O)N[C@@H](CCCCN)C(=O)N[C@H](CCCCN)C(=O)N2CCC[C@H]2C(=O)N[C@@H](Cc2ccc(O)cc2)C(=O)N[C@@H](CCCNC(=N)N)C(=O)N[C@@H](CCCNC(=N)N)C(=O)N1)C(=O)O`: 76 nM, 90%, 10 nM, 34 nM and 69%.
The matching figures for `CC(C)C[C@H](NC(=O)[C@H](CO)NC(=O)[C@@H](NC(=O)[C@@H]1CCCN1C(=O)[C@@H](N)CCCCN)C(C)C)C(=O)N[C@@H](CO)C(=O)N[C@@H](Cc1ccccc1)C(=O)N[C@@H](CCCNC(=N)N)C(=O)N[C@@H](CO)C(=O)N[C@@H](C)C(=O)NCCCC[C@H](NC(=O)[C@@H]1CSSC[C@H](NC(=O)[C@H](Cc2ccc3ccccc3c2)NC(=O)[C@H](CCCNC(=N)N)NC(=O)[C@@H](N)CCCNC(=N)N)C(=O)N[C@@H](Cc2ccc(O)cc2)C(=O)N[C@@H](CCCNC(=N)N)C(=O)N[C@@H](CCCCN)C(=O)N[C@H](CCCCN)C(=O)N2CCC[C@H]2C(=O)N[C@@H](Cc2ccc(O)cc2)C(=O)N[C@@H](CCCNC(=N)N)C(=O)N[C@@H](CCCNC(=N)N)C(=O)N1)C(=O)O`: 65 nM, 41%, 10 nM, 69 nM and 16%.
